The species named for one series is Homo sapiens. As to the kind of experiment: Anti-inflammatory activity in […] cells assessed as inhibition of LPS-stimulated NO release preincubated for 30 mins followed by LPS stimulation and measured after 24 hrs by Griess reagent based assay. Format: functional, cell-based. Background: Griess reagent forms a coloured azo dye with nitrite.
A further series has as its target Acetylcholinesterase (Electrophorus electricus, UniProt O42275). As to the kind of experiment: Inhibition of electric eel AChE using acetylthiocholine iodide as substrate after 15 mins by Ellman's method. For orientation: DTNB colorimetry detects thiols as they appear.
The nature of series [1]: Metal chelating activity assessed as compound-Cu2+ complex formation at 37.5 uM after 30 mins by UV spectrometry method. The essentials: (§1)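 Compound and metal salt (CuCl2, ZnCl2, FeSO4 or AlCl3), each 37.5 µM final in methanol, incubated 30 min at room temperature. UV-vis spectra recorded from 200 to 600 nm and compared with the compound alone.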
Series [2] is described as follows: Metal chelating activity assessed as compound-Fe2+ complex formation at 37.5 uM after 30 mins by UV spectrometry method. In a few lines:
as §1

Series [3] is described as follows: Metal chelating activity assessed as mole fraction of compound required to show 1:2 stoichiometry for compound -Cu2+ complex at 37.5 uM after 30 mins by UV spectrometry method. In a few lines:
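Molar-ratio titration in methanol: compound fixed at 37.5 µM final, CuCl2 varied from 3.75 to 150 µM final. Spectra corrected by subtracting CuCl2 and compound alone. Absorbance at 274 nm plotted against mole fraction; stoichiometry taken from where the straight lines intersect.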

The nature of series [4]: Inhibition of Cu2+ induced human amyloid beta (1 to 42) aggregation at 25 uM after 24 hrs by Thioflavin T based fluorometric assay relative to control. In a few lines:
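Aβ1-42 (25 µM) and Cu2+ (25 µM) in HEPES buffer (20 mM, pH 6.6, 150 mM NaCl), with or without compound (25 µM final), incubated 24 h at 37 °C. ThT (5 µM) in glycine-NaOH, pH 8.5, added and fluorescence read. Triplicate; three independent experiments.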

For series [5], the target named is Amyloid-beta precursor protein (Homo sapiens, UniProt P05067). Put plainly: Inhibition of human amyloid beta (1 to 42) self-induced aggregation after 24 hrs by Thioflavin T based fluorometric assay. The essentials:
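Self-induced Aβ1-42 aggregation (25 µM peptide) in phosphate buffer, pH 7.4, for 24 h at 37 °C with varying compound concentrations. Aggregation read by ThT fluorescence (5 µM ThT, glycine-NaOH pH 8.5).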

Series [6] is described as follows: Disaggregation of Cu2+ induced preformed fibrils of human amyloid beta (1 to 42) at 25 uM after 24 hrs by Thioflavin T based fluorometric assay relative to control. In a few lines: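 Aβ1-42 (25 µM) with Cu2+ (25 µM) in HEPES buffer pre-aggregated 24 h at 37 °C. Compound (25 µM) then added for a further 24 h at 37 °C. Fibril content measured by ThT fluorescence (glycine-NaOH, pH 8.5). Triplicate; three independent experiments.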

Series [7] can be described thus: Effective permeability of the compound in PBS/EtOH at 100 ug/ml after 18 hrs by PAMPA. The following applies: read-out: Peff. Format: ADME. (In general: The PAMPA barrier holds no transporters, so it reflects passive diffusion.)
Series [8] in a line: Effect on NO release in […] cells up to 10 uM after 24 hrs by Griess reagent based assay. The format is ADME, cell-based. The essentials: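 BV-2 cells in DMEM treated with compound alone, without LPS, up to 10 µM. Nitrite in culture supernatant measured by Griess reagent (A540) against a NaNO2 standard curve. Mean ± SD of three independent experiments.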
A short description of series [9]: Effect on TNFalpha release in […] cells up to 10 uM after 24 hrs by ELISA. Format: ADME, cell-based. The essentials:
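BV-2 cells exposed to compound up to 10 µM with no added LPS. TNF-α in the medium measured by ELISA. Mean ± SD of three independent experiments.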

The source made the active and inactive calls. The rule behind the calls is not given here.

Broadly, the inhibition is how much of the control response was suppressed. The IC50 is the concentration at which inhibition is half-maximal. Low values mean greater potency, high ones weaker potency.

Amyloid-beta precursor protein, sequence (P05067 whole entry): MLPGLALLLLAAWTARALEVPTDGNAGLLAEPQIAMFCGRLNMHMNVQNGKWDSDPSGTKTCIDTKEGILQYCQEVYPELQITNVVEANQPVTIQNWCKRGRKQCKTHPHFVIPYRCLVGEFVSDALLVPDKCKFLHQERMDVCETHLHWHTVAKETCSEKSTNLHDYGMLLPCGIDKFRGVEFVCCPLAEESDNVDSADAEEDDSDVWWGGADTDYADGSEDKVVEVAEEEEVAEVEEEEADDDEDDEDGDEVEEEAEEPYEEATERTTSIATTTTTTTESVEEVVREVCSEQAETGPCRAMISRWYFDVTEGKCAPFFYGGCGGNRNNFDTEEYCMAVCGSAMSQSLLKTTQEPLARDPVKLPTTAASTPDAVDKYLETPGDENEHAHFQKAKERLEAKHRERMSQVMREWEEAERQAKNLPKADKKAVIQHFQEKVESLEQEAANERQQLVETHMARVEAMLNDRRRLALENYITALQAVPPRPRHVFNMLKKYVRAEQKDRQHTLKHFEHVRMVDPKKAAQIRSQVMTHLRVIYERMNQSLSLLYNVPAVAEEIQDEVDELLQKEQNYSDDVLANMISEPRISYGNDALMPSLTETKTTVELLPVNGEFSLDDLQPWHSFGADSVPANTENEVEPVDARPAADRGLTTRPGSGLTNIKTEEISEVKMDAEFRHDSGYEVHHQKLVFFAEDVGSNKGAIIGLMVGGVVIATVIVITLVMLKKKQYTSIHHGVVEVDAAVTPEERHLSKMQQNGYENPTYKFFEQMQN
Acetylcholinesterase, sequence (O42275 whole entry): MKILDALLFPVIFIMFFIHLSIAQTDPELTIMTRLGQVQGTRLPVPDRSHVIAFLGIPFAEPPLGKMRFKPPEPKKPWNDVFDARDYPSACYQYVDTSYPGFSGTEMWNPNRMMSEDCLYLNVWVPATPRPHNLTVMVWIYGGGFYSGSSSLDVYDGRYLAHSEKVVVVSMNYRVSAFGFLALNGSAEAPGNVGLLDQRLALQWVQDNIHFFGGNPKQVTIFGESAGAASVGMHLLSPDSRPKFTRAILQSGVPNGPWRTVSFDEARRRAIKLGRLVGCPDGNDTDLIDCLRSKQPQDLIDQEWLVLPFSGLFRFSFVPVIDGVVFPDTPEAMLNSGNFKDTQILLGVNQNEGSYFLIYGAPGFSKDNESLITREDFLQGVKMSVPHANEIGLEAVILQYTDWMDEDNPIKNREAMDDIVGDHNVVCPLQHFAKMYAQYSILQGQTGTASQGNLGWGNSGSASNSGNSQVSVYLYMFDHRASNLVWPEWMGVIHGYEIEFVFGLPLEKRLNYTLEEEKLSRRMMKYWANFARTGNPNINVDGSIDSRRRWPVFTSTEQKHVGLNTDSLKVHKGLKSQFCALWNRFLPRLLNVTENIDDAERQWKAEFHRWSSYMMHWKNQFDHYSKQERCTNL

With `CCN(CCCCNC(=O)c1cc(O)c(C(=O)NCCCCN(CC)Cc2ccccc2OC)cc1O)Cc1ccccc1OC`, the figures for the inhibition result (in the series filed under Homo sapiens; in series [4]) were “Dose-dependent effect” and 71.7%, respectively. For the same compound, the IC50 at Acetylcholinesterase came out at 5.12 µM; in series [5] it was 3.05 µM. In addition, the result in series [1] and in series [2] was Active. For the same compound, the Activity in series [3] was 1.9 molar ratio; in series [6] it was 77.2%; in series [8], “Non-Toxic”; in [9], “Non-Toxic”. The Papp at 18 h, 100 ug/ml in series [7] turned out to be 4.45 ×10⁻⁶ cm/s.

The values are drawn from ChEMBL document CHEMBL4382240, “Discovery of novel 2,5-dihydroxyterephthalamide derivatives as multifunctional agents for the treatment of Alzheimer's disease” (Bioorg Med Chem, 2018).
